Measurements reported in ChEMBL document CHEMBL1148721 (J Med Chem, 2007).

Key:
[1] = Agonist activity at rat GABA alpha-1-T129S-beta-2-gamma-2 receptor mutant expressed in HEK293 cells by Whole-cell patch-clamp technique relative to GABA; format: functional
Procedure, shortened: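 Rat α1(Thr129Ser) with β2 and γ2S (1:1:2) transiently co-transfected with a GFP plasmid into HEK293 cells; whole-cell patch-clamp 20-72 h after transfection at 20-22 °C, clamp usually -60 mV, extracellular solution pH 7.35. Agonist applied by perfusion pipette. Hill-equation fit gives EC50 and Imax; maximal response as % of GABA maximum; at least five cells.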

[2] = Agonist activity at human GABAC rho 1 receptor expressed in HEK293 cells by FMP assay relative to GABA; format: functional
Procedure, shortened: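 Stable human ρ1 HEK293 clone kept in 1 mg/mL G-418 and plated on poly-D-lysine plates for 16-24 h. Dye loading for 30 min at 37 °C in HBSS + 20 mM HEPES pH 7.4. Emission at 560 nm (excitation 530 nm) recorded before and up to 1 min after agonist. Concentration-response curves built from maximal responses; Rmax given as % of GABA; duplicates, ≥3 experiments.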

[3] = Agonist activity at GABAC rho 1 receptor expressed in tsA-201 cells by FMP assay relative to GABA; format: functional, Homo sapiens
Procedure, shortened: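 Human ρ1 (WT) transiently expressed in tsA-201 cells via Polyfect, plated on poly-D-lysine plates 16-24 h post-transfection and assayed next day. Cells loaded with membrane potential dye in HBSS + 20 mM HEPES pH 7.4, 30 min at 37 °C. Fluorescence read (ex 530/em 560 nm) before and up to 1 min after agonist addition. Rmax expressed as % of GABA maximal response; ≥3 experiments in duplicate.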

[4] = Agonist activity at GABAC rho 1 receptor S168T mutant expressed in tsA-201 cells by FMP assay relative to GABA; format: functional, Homo sapiens
Procedure, shortened: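 tsA-201 cells transiently transfected with human ρ1 Ser168Thr cDNA, plated on poly-D-lysine after 16-24 h and assayed the next day. Cells loaded with membrane potential dye in HBSS/20 mM HEPES pH 7.4 for 30 min at 37 °C. Fluorescence (ex 530/em 560 nm) read up to 1 min after agonist addition. Rmax given as % of GABA maximum at the same receptor; duplicates, at least three experiments.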

[5] = Agonist activity at human GABAC rho 1 receptor expressed in HEK293 cells by Whole-cell patch-clamp technique relative to GABA; format: functional
Procedure, shortened: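 HEK293 cells cotransfected with human ρ1 plus GFP (Targefect) and recorded 20-72 h later by whole-cell patch clamp at -60 mV, 20-22 °C. Bath solution: 140 mM NaCl, HEPES, pH 7.35. Agonists applied by gravity-fed multibarrel perfusion. Hill equation fitted to obtain EC50, nH and Imax; maximal response as % of GABA; ≥5 cells.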

[6] = Agonist activity at GABAC rho 1 receptor expressed in tsA-201 cells by FMP assay; format: functional, cell-based; settings: Homo sapiens, tsA201
[7] = Agonist activity at GABAC rho 1 receptor S168T mutant expressed in tsA-201 cells by FMP assay; format: functional, cell-based; settings: Homo sapiens, tsA201
[8] = Agonist activity at human GABAC rho 1 receptor expressed in HEK293 cells by FMP assay; format: functional, cell-based; settings: for EC50: Homo sapiens, HEK293
[9] = Displacement of [3H]muscimol from GABAA receptor in rat brain membrane; format: cell membranes
Procedure, shortened: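 Native GABAA receptor affinity was measured by [3H]muscimol binding to rat brain membranes. Ki was calculated from pKi; ≥3 experiments in duplicate.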

[10] = Antagonist activity at human GABAc rho 1 receptor expressed in HEK293 cells by FMP assay; format: functional, cell-based
Procedure, shortened: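 Stable HEK293 line expressing human ρ1 (selected under G-418). Antagonist included with the loading dye in HBSS/20 mM HEPES pH 7.4 for 30 min at 37 °C, then agonist added. Fluorescence (ex 530/em 560 nm) read up to 1 min. Ki from inhibition curves by the Cheng-Prusoff relation using agonist concentration and EC50; duplicates, at least three experiments.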

[11] = Agonist activity at human GABA alpha-1-beta-2-gamma-2s receptor expressed in Xenopus oocytes by two electrode voltage-clamp assay; format: functional, cell-based; settings: Oocyte
[12] = Agonist activity at human GABAC rho 1 receptor expressed in HEK293 cells by Whole-cell patch-clamp technique; format: functional, cell-based
[13] = molecular target: GABA A receptor alpha-1/beta-2/gamma-2 (Rattus norvegicus); assay: Agonist activity at GABA alpha-1-beta-2-gamma-2 receptor expressed in HEK293 cells by Whole-cell patch-clamp technique
[14] = cells; format: functional, cell-based; settings: HEK293

EC50 ([6]; read-out: EC50) [µM]	EC50 ([6]; read-out: Log EC50 (converted)) [µM]	EC50 ([7]; read-out: EC50) [µM]	EC50 [8] [µM]	Ki [9] [µM]	SMILES	RUmax [2] [%]	RUmax [3] [%]	also measured
–	–	–	> 1000	> 100	Cc1nc(CC(=O)O)c[nH]1	–	–	–
–	–	–	–	> 100	O=C(O)Cc1c[nH]c(Cl)n1	–	–	EC50 [11]: > 1000 µM
–	–	–	> 1000	> 100	O=C(O)Cc1c[nH]c(-c2ccccc2)n1	–	–	–
–	–	–	> 1000	> 100	O=C(O)Cc1[nH]cnc1I	–	–	–
–	–	–	> 1000	> 100	O=C(O)Cc1[nH]c(Cl)nc1-c1ccccc1	–	–	–
11	10	> 1000	22	67	Cc1[nH]cnc1CC(=O)O	95	106	EC50 ([12]; read-out: EC50): 31 µM; EC50 ([12]; read-out: Log EC50 (converted)): 31.6 µM; EC50 [13]: > 1000 µM; Log Ki [9]: -4.2; EC50 [11]: > 1000 µM; EC50 ([14]; read-out: EC50): > 1000 µM; RUmax [5]: 66%

More lines, now with the values behind:

SMILES	EC50 ([6]; read-out: EC50) [µM]	EC50 ([6]; read-out: Log EC50 (converted)) [µM]	EC50 ([7]; read-out: EC50) [µM]	EC50 [8] [µM]	Ki [9] [µM]	RUmax [2] [%]	RUmax [3] [%]	also measured
NCCCC(=O)O [GAMMA-AMINOBUTYRIC ACID]	–	–	–	–	–	100	100	RUmax [1]: 100%; RUmax [4]: 100%; RUmax [5]: 100%
NCc1cc(O)no1 [MUSCIMOL]	0.62	0.631	24	2.2	–	101	104	RUmax [4]: 96%; EC50 ([7]; read-out: Log EC50 (converted)): 25.1 µM
Oc1noc2c1CCNC2 [GABOXADOL]	–	–	–	–	–	–	–	Ki [10]: 100 µM; Log Ki [10]: -4
O=C(O)Cc1[nH]cnc1-c1ccccc1	140	158	> 3000	420	> 100	98	131	EC50 [11]: > 1000 µM
CP(=O)(O)C1=CCNCC1	–	–	–	–	–	–	–	Ki ([8]; hek293): 1.3 µM
Cc1ccccc1-c1nc[nH]c1CC(=O)O	–	–	–	> 1000	> 100	–	–	–
O=C(O)C1=CCNCC1 [ISOGUVACINE]	–	–	–	67	–	97	–	–
CC1N=C(CC(=O)O)C(c2ccccc2)=N1 (stereo unspecified)	–	–	–	> 1000	> 100	–	–	EC50 [11]: > 1000 µM
Cc1cccc(-c2nc[nH]c2CC(=O)O)c1	–	–	–	> 1000	> 100	–	–	–
O=C(O)Cc1[nH]cnc1-c1ccc(F)cc1	330	316	> 3000	210	> 100	115	94	–
Cc1ccc(-c2nc[nH]c2CC(=O)O)cc1	220	200	> 3000	240	> 100	111	127	–
O=C(O)Cc1c[nH]cn1 [IMIDAZOLE ACETIC ACID]	5.5	5.01	100	13	0.65	32	37	RUmax [1]: 39%; EC50 ([12]; read-out: EC50): 5.5 µM; EC50 ([12]; read-out: Log EC50 (converted)): 5.5 µM; Log Ki [9]: -6.2; EC50 ([14]; read-out: EC50): 20 µM; EC50 ([14]; read-out: Log EC50 (converted)): 20 µM; RUmax [4]: 10%; RUmax [5]: 7.5%
